How the values were obtained:
Format in all cases: in vivo, rats
Mrp2 = assay: RT-qPCR mRNA expression in small intestine and liver; conditions: vs control
Cyp3a1 = assay: as above; conditions: vs control
P-gp = assay: Western blot protein expression in small intestine and liver; conditions: vs control
Ugt1a1 = assay: as above; conditions: vs control, P<0.001
Gstm1 = assay: Western blot protein expression in liver; conditions: vs control
Mdr1 = assay: RT-qPCR mRNA expression in small intestine and liver; conditions: vs control
Procedure, shortened: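 Rats, 3 per group, dosed once daily for 7 days: phosphate buffer 5 ml/kg i.v., test compound 2.5/5/10 mg/kg i.v. in phosphate buffer, ketoconazole 75 mg/kg i.g. in olive oil, or verapamil 4 mg/kg i.g. in water. Olive oil 5 ml/kg gavaged 30 min after day-7 dose. Killed 24 h post-dose after overnight fast; liver and intestinal mucosa snap-frozen. qPCR: 40 cycles, 58°C annealing; 2−ΔΔCq.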

[1] = liver, high-dose Q3GA 10 mg/kg i.v. 7 days, P<0.05
[2] = liver, low-dose Q3GA 2.5 mg/kg i.v. 7 days, P<0.001
[3] = liver, middle-dose Q3GA 5 mg/kg i.v. 7 days, P<0.01
[4] = small intestine, low-dose Q3GA 2.5 mg/kg i.v. 7 days, P<0.001
[5] = small intestine, middle-dose Q3GA 5 mg/kg i.v. 7 days, P<0.01
[6] = small intestine, middle-dose Q3GA 5 mg/kg i.v. 7 days
[7] = small intestine, high-dose Q3GA 10 mg/kg i.v. 7 days, P<0.001

SMILES: O=c1c(O[C@@H]2O[C@H](CO)[C@@H](O)[C@H](O)[C@H]2O)c(-c2ccc(O)c(O)c2)oc2cc(O)cc(O)c12 [Q3GA, Quercetin-3-O-β-D-glucoside]
- decrease in Mrp2 mRNA expression (Mrp2; [1]): 20.44%
- decrease in Mrp2 mRNA expression (Mrp2; [2]): 68.86%
- decrease in Mrp2 mRNA expression (Mrp2; [3]): 32.70%
- decrease in Mrp2 mRNA expression (Mrp2; small intestine, high-dose Q3GA 10 mg/kg i.v. 7 days, P<0.01): 28.66%
- decrease in Mrp2 mRNA expression (Mrp2; [4]): 66.03%
- decrease in Mrp2 mRNA expression (Mrp2; [5]): 34.53%
- decrease in Cyp3a1 mRNA expression (Cyp3a1; [1]): 33.73%
- decrease in Cyp3a1 mRNA expression (Cyp3a1; [2]): 65.14%
- decrease in Cyp3a1 mRNA expression (Cyp3a1; liver, middle-dose Q3GA 5 mg/kg i.v. 7 days, P<0.001): 54.94%
- decrease in Cyp3a1 mRNA expression (Cyp3a1; small intestine, high-dose Q3GA 10 mg/kg i.v. 7 days, P<0.05): 43.57%
- decrease in Cyp3a1 mRNA expression (Cyp3a1; [4]): 63.78%
- decrease in Cyp3a1 mRNA expression (Cyp3a1; [6]): 26.08%
- decrease in P-gp protein expression (P-gp; liver, high-dose Q3GA 10 mg/kg i.v. 7 days, P<0.001): 47.26%
- decrease in P-gp protein expression (P-gp; [2]): 67.93%
- decrease in P-gp protein expression (P-gp; [3]): 39.92%
- decrease in P-gp protein expression (P-gp; [7]): 41.70%
- decrease in P-gp protein expression (P-gp; [4]): 65.31%
- decrease in P-gp protein expression (P-gp; [5]): 30.22%
- decrease in UGT1A1 protein expression (Ugt1a1; liver, high-dose Q3GA 10 mg/kg i.v. 7 days): 49.63%
- decrease in UGT1A1 protein expression (Ugt1a1; liver, low-dose Q3GA 2.5 mg/kg i.v. 7 days): 71.06%
- decrease in UGT1A1 protein expression (Ugt1a1; liver, middle-dose Q3GA 5 mg/kg i.v. 7 days): 38.05%
- decrease in UGT1A1 protein expression (Ugt1a1; small intestine, high-dose Q3GA 10 mg/kg i.v. 7 days): 46.57%
- decrease in UGT1A1 protein expression (Ugt1a1; small intestine, low-dose Q3GA 2.5 mg/kg i.v. 7 days): 76.81%
- decrease in UGT1A1 protein expression (Ugt1a1; [6]): 36.26%
- increase in GSTM1 protein expression (Gstm1; high-dose Q3GA 10 mg/kg i.v. 7 days, P<0.05): 229.75%
- increase in GSTM1 protein expression (Gstm1; low-dose Q3GA 2.5 mg/kg i.v. 7 days, P<0.001): 417.29%
- increase in GSTM1 protein expression (Gstm1; middle-dose Q3GA 5 mg/kg i.v. 7 days): 159.37%
- decrease in Mdr1 mRNA expression (Mdr1; liver, high-dose Q3GA 10 mg/kg i.v. 7 days, P<0.01): 47.32%
- decrease in Mdr1 mRNA expression (Mdr1; [2]): 67.60%
- decrease in Mdr1 mRNA expression (Mdr1; liver, middle-dose Q3GA 5 mg/kg i.v. 7 days, P<0.05): 45.09%
- decrease in Mdr1 mRNA expression (Mdr1; [7]): 33.33%
- decrease in Mdr1 mRNA expression (Mdr1; [4]): 47.47%
- decrease in Mdr1 mRNA expression (Mdr1; small intestine, middle-dose Q3GA 5 mg/kg i.v. 7 days, P<0.001): 17.51%

From paper PMC6102747 (Molecular Medicine Reports, 2018)
